Results taken from ChEMBL document CHEMBL1133013, “Structure-activity relationships and pharmacokinetic analysis for a series of potent, systemically available biphenylsulfonamide matrix metalloproteinase inhibitors” (J Med Chem, 2000).

Columns and labels:
[1] = Concentration in rat plasma 24 hours after single 5 mg/kg oral cassette gavage dose; type: ADME, organism-based; set-up: dose 5 mg/kg, route oral; details: read-out: C24
[2] = target: Matrix metalloproteinase-9 (Homo sapiens, UniProt P14780); assay: In vitro inhibition of matrix metalloprotease-9 (MMP-9)
[3] = Pharmacokinetic parameters in rats following a single 5 mg/kg oral cassette gavage dose; type: ADME, organism-based; set-up: dose 5 mg/kg, route oral; details: rat, in vivo, read-out: AUC 0-infinity
Summary of the method: (§1)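 Cassette of 5–7 compounds given together as one oral gavage, 5 mg/kg per compound, methyl cellulose suspension, 3 fasted male Wistar rats (80-90 days old). Heparinized plasma taken by jugular cannula predose to 48 h. LC-MS/MS with LLOQ 10 ng/mL. Noncompartmental analysis of individual rats: Cmax/tmax as observed, t1/2 = 0.693/λz, trapezoidal AUC(0-tldc) extrapolated to infinity.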

[4] = Cmax in rat plasma after single 5 mg/kg oral cassette gavage dose; type: ADME, organism-based; set-up: dose 5 mg/kg, route oral; summary of the method: as §1
[5] = target: Stromelysin-1 (Homo sapiens, UniProt P08254); assay: In vitro inhibition of recombinant human matrix metalloprotease-3 (MMP-3)
[6] = target: Collagenase 3 (Homo sapiens, UniProt P45452)
[7] = target: T1, Matrilysin (Homo sapiens, UniProt P09237); assay: In vitro inhibition of matrix metalloprotease-7 (MMP-7)
T1 sequence (P09237 whole entry): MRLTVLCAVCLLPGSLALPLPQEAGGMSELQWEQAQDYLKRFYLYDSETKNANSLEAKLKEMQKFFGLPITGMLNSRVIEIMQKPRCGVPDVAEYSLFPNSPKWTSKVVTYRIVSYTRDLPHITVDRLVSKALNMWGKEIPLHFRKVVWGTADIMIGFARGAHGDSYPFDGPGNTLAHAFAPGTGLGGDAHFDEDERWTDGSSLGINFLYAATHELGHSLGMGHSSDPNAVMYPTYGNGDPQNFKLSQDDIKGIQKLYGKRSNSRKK

[8] = Half life (t1/2) in rats following a single 5 mg/kg oral cassette gavage dose; type: ADME, organism-based; set-up: dose 5 mg/kg, route oral; details: rat, in vivo; summary of the method: as §1
[9] = target: T2, Interstitial collagenase (Homo sapiens, UniProt P03956); assay: In vitro inhibition of human recombinant matrix metalloprotease-1 (MMP-1)
T2 sequence (P03956 whole entry): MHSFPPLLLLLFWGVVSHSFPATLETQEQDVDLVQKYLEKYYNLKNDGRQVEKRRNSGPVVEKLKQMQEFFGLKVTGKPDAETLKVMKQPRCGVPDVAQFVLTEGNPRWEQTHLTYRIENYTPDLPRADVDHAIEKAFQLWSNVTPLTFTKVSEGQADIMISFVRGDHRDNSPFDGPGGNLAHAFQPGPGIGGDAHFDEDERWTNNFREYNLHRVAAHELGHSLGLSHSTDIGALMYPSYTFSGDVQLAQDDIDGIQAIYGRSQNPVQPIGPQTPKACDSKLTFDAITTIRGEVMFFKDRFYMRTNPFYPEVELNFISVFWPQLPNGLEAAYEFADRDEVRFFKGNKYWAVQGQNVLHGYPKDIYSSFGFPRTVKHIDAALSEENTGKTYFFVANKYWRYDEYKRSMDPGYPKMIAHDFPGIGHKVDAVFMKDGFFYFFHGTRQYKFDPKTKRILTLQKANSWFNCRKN

[10] = target: 72 kDa type IV collagenase (Homo sapiens, UniProt P08253); assay: In vitro inhibition of matrix metalloprotease-2 (MMP-2)
[11] = AUC in rats following a single 5 mg/kg oral cassette gavage dose; type: ADME, organism-based; set-up: dose 5 mg/kg, route oral; details: rat, plasma, read-out: AUC 0-tldc; summary of the method: as §1
[12] = Time to maximal concentration (tmax) in rats following a single 5 mg/kg oral cassette gavage dose; type: ADME, organism-based; set-up: dose 5 mg/kg, route oral; details: rat, in vivo; summary of the method: as §1

Chain of 72 kDa type IV collagenase (P08253 whole entry): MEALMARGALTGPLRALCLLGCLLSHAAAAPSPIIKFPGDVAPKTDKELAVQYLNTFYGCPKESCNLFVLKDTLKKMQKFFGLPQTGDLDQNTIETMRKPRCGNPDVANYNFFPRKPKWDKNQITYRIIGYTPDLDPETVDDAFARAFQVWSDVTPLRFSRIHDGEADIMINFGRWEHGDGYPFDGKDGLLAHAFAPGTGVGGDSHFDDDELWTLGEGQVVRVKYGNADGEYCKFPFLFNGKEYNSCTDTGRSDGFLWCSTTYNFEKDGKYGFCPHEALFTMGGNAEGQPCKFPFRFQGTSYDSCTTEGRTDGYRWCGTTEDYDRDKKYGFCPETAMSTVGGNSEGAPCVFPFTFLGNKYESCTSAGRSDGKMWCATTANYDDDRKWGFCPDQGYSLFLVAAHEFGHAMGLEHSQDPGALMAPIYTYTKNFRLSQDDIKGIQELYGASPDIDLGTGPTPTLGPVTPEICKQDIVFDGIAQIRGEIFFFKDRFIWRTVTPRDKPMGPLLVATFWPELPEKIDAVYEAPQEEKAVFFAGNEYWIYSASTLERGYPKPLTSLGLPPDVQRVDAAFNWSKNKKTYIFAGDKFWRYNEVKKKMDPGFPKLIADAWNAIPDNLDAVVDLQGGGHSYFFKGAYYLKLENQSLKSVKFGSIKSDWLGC
Chain of Stromelysin-1 (P08254 whole entry): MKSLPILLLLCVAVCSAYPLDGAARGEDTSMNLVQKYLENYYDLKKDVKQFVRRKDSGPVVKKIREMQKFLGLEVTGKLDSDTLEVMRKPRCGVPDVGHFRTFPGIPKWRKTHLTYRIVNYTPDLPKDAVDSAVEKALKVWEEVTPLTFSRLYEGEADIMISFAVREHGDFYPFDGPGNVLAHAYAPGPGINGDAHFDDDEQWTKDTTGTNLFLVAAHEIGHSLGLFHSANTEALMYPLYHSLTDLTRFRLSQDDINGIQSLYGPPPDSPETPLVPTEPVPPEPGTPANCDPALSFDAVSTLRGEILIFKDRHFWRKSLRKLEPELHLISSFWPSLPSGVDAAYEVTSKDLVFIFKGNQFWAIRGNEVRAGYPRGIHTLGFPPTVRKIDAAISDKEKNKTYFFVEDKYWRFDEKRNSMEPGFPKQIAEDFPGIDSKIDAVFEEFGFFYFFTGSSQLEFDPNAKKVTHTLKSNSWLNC
Chain of Matrix metalloproteinase-9 (P14780 whole entry): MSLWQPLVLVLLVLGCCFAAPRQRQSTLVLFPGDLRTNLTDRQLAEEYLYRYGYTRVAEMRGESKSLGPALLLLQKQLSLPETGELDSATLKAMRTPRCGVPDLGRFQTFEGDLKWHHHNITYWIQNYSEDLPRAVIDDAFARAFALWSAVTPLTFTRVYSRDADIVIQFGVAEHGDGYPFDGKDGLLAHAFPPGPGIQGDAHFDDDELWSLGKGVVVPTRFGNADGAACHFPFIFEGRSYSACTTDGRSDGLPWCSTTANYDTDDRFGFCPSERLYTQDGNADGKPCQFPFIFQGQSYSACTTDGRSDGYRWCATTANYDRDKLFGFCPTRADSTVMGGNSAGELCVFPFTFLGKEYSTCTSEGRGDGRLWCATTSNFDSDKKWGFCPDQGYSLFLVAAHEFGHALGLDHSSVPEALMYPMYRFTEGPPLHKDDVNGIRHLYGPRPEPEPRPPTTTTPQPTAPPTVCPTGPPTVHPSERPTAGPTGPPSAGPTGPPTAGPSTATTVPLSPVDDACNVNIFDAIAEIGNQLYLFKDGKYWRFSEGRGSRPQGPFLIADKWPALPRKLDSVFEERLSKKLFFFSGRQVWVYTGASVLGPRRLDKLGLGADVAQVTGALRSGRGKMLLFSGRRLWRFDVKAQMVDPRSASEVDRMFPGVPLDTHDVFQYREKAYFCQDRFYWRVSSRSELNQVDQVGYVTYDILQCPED

SMILES | concentration at 24 h [1] | IC50 [2] | AUC [3] | Cmax [4] | IC50 [5] | IC50 [6] | IC50 [7] | half-life [8] | IC50 [9] | IC50 [10] | AUC [11] | Tmax [12]
CC(C)[C@@H](NS(=O)(=O)c1ccc(-c2ccc(Br)cc2)cc1)C(=O)NO | 10 ng/mL | 18 nM | 5.86 µg·h/mL | 5930 ng/mL | 5 nM | 2 nM | 140 nM | 6.78 h | 110 nM | 1 nM | 5.73 µg·h/mL | 0.33 h
O=C(O)C(CCS(=O)(=O)Cc1ccccc1)NS(=O)(=O)c1ccc(-c2ccc(Br)cc2)cc1 (stereo not drawn) | – | 2300 nM | 2.73 µg·h/mL | 451 ng/mL | 7 nM | 12 nM | 15000 nM | 3.88 h | 27000 nM | 2 nM | 2.48 µg·h/mL | 1.67 h
CC(C)[C@H](NS(=O)(=O)c1ccc(-c2ccc(C=O)cc2)cc1)C(=O)O | – | 17000 nM | – | – | 8 nM | 16 nM | 4500 nM | – | 3200 nM | 12 nM | – | –
C[C@H](NS(=O)(=O)c1ccc(-c2ccc(Br)cc2)cc1)C(=O)O | 12900 ng/mL | 9500 nM | 818 µg·h/mL | 17200 ng/mL | 12 nM | 10 nM | 11000 nM | 25.1 h | – | 12 nM | 584 µg·h/mL | 10.5 h
O=C(O)[C@H](Cc1ccccc1)NS(=O)(=O)c1ccc(-c2ccc(Br)cc2)cc1 | 6280 ng/mL | 27000 nM | 465 µg·h/mL | 10300 ng/mL | 20 nM | 21 nM | 100000 nM | 29.7 h | – | 19 nM | 310 µg·h/mL | 2.67 h
CC(C)[C@H](NS(=O)(=O)c1ccc(-c2cccc(Br)c2)cc1)C(=O)O | – | – | – | – | 290 nM | 710 nM | – | – | – | 535 nM | – | –
COc1ccc(-c2ccc(S(=O)(=O)N[C@H](C(=O)O)C(C)C)cc2)cc1 | < 10 ng/mL | 2200 nM | 2.98 µg·h/mL | 4260 ng/mL | – | 6 nM | 7200 nM | 0.357 h | 1500 nM | 3 nM | 2.79 µg·h/mL | 0.5 h
CC(C)[C@H](NS(=O)(=O)c1ccc(-c2ccc(N)cc2)cc1)C(=O)O | – | 20000 nM | – | – | 36 nM | 105 nM | 31000 nM | – | – | – | – | –
CC(C)[C@@H](NS(=O)(=O)c1ccc(-c2ccc(C#N)cc2)cc1)C(=O)NO | – | 27 nM | 0.33 µg·h/mL | 180 ng/mL | 5 nM | – | 240 nM | 0.79 h | 170 nM | – | 0.23 µg·h/mL | 1 h
CC(C)[C@H](NS(=O)(=O)c1ccc(-c2ccc(C#N)cc2)cc1)C(=O)NO | – | 100000 nM | – | – | 135 nM | – | 16000 nM | – | 29000 nM | – | – | –
O=C(NCCCC[C@H](NS(=O)(=O)c1ccc(-c2ccc(Br)cc2)cc1)C(=O)O)OCc1ccccc1 | – | 10000 nM | – | – | 28 nM | 13 nM | 15000 nM | – | 40000 nM | 31 nM | – | –
O=C(CCc1ccccc1)NCCCC[C@H](NS(=O)(=O)c1ccc(-c2ccc(Br)cc2)cc1)C(=O)O | – | 4800 nM | – | – | 10 nM | – | 8600 nM | – | 15000 nM | – | – | –
CC(C)[C@H](NS(=O)(=O)c1ccc(-c2ccc(Br)cc2)cc1)C(=O)NO | – | 84000 nM | – | – | 810 nM | 650 nM | 78000 nM | – | 24000 nM | 450 nM | – | –
CC(C)[C@H](NS(=O)(=O)c1ccc(-c2cccc(F)c2)cc1)C(=O)O | – | 65000 nM | – | – | 17 nM | 150 nM | 22000 nM | – | 8600 nM | 49 nM | – | –
CC(C)[C@H](NS(=O)(=O)c1ccc(-c2ccc(C(F)(F)F)cc2)cc1)C(=O)O | 11700 ng/mL | 20000 nM | 1110 µg·h/mL | 18600 ng/mL | 9 nM | 23 nM | 7900 nM | 37.9 h | 4200 nM | – | 685 µg·h/mL | 2.25 h
CC(C)[C@@H](NS(=O)(=O)c1ccc(Oc2ccccc2)cc1)C(=O)NO | – | 3 nM | 3.17 µg·h/mL | 310 ng/mL | 4 nM | 2 nM | 180 nM | 7.78 h | – | 1 nM | 2.17 µg·h/mL | 0.33 h
CC(C)[C@@H](NS(=O)(=O)c1ccc(-c2ccc(Br)cc2)cc1)C(=O)O | 16300 ng/mL | 1500 nM | 1380 µg·h/mL | 25600 ng/mL | – | – | 11000 nM | 41.7 h | – | – | 924 µg·h/mL | 4.5 h
CC(C)[C@H](NS(=O)(=O)c1ccc(-c2ccc([N+](=O)[O-])cc2)cc1)C(=O)O | 8360 ng/mL | 38000 nM | 586 µg·h/mL | 23400 ng/mL | 15 nM | 102 nM | 5600 nM | 19.5 h | 12000 nM | – | 402 µg·h/mL | 0.667 h
CC(C)[C@H](NS(=O)(=O)c1ccc(-c2ccc(Br)cc2)cc1)C(=O)O | 22700 ng/mL | 7900 nM | 2820 µg·h/mL | 42400 ng/mL | – | – | 7200 nM | 43.6 h | – | – | 1400 µg·h/mL | 2 h
O=C(CCc1ccccc1)NCCC[C@H](NS(=O)(=O)c1ccc(-c2ccc(Br)cc2)cc1)C(=O)O | – | 7700 nM | – | – | 21 nM | 7 nM | 6800 nM | – | 41000 nM | 8 nM | – | –
